Measured values gathered from unrelated publications.
Compare with care: the assays were run in different laboratories.
Target: Tyrosine-protein kinase BTK (BTK, Homo sapiens, UniProt Q06187)

`C[C@H]1CCN(c2nccc(-c3cnn4ncccc34)n2)C1` gave a remaining binding of 95% (binding; 1 µM).
The remaining binding of `N#Cc1ccccc1CSc1nnc2c(n1)[nH]c1ccccc12` is reported as 100% (binding, competition with immobilised ligand; 10 µM).
`O=C(N1CCS(=O)(=O)CC1)N1C[C@H](c2ccc(OC(F)(F)F)cc2)C[C@H](c2nc(C3CC3)no2)C1` gave a remaining binding of 100% (cell-free assay, competition with immobilised ligand; 1 µM).
With `COc1cnc(Nc2cccc(S(N)(=O)=O)c2)nc1N1CCN(c2ccccc2)C(=O)C1` the remaining binding was 81% (binding, competition with immobilised ligand; 1 µM).
With `COc1ccnn2ncc(-c3ccnc(N(C)C)n3)c12` the remaining binding was 94% (binding; 1 µM).
With `CO[C@@H](C)c1c(Nc2ccc([C@H](N(C)C(=O)C3CCS(=O)(=O)CC3)C(F)(F)F)cc2)cnc2cc(Cl)nn12` the remaining binding was 100% (cell-free assay, competition with immobilised ligand; 1 µM).
`CC1CCCN1c1nccc(-c2cnn3ncccc23)n1` (stereo not drawn) gave a remaining binding of 100% (binding; 1 µM).
With `CN(c1ccnc(CNc2nc(Nc3ccc4c(c3)CC(=O)N4)ncc2C(F)(F)F)n1)S(C)(=O)=O` the remaining binding was 63% (cell-free assay, competition with immobilised ligand; 1 µM).
For `CNC(=O)[C@@H]1CC[C@@H](n2c(-c3ccc4cnccc4c3)nc3ccc(C(=O)NCc4cccc(C(N)=O)c4)cc32)C1`, the remaining binding was 96% (binding, competition with immobilised ligand; 1 µM).
With `F[C@@H]1CCN(c2nccc(-c3cnn4ncccc34)n2)C1` the remaining binding was 100% (binding; 1 µM).
The remaining binding of `Nc1c(C(=O)NCc2ccc(C(=O)NCCCC3CCCCC3)cc2)cnn1-c1ccccc1` is reported as 100% (cell-free assay, competition with immobilised ligand; 0.1 µM).
The remaining binding of `CN(C)c1ncc(F)c(-c2cnn3ncccc23)n1` is reported as 75% (binding; 1 µM).
With `CC(=O)Nc1c(C(C)=O)c(=O)n(C)c2nc(-c3ccc(Cl)cc3Cl)c(-c3ccc(Cl)cc3)cc12` the remaining binding was 88% (cell-free assay, competition with immobilised ligand; 1 µM).
With `Cc1ccc(-n2nc(C(C)(C)C)cc2NC(=O)Nc2ccc(-n3c(N)c(C(N)=O)c4nc5ccccc5nc43)cc2)cc1` the remaining binding was 0.95% (cell-free assay, competition with immobilised ligand; 1 µM).
`CS(=O)(=O)N1CCCC(NC(=O)[C@H](CCC2CCCCC2)NC(=O)c2ccc(CNc3ncnc4c3nnn4-c3ccccc3)cc2)C1` (stereo partly drawn) gave a remaining binding of 100% (cell-free assay, competition with immobilised ligand; 0.1 µM).
For `Cc1cnn2ncc(-c3ccnc(N(C)C)n3)c2c1`, the remaining binding was 91% (binding; 1 µM).
`O=C(NCCCN1CCOCC1)c1ccc(Nc2ncc(Cl)c(-c3ccc(Cl)s3)n2)cc1` has a remaining binding of 100% (binding, competition with immobilised ligand; 1 µM).
`CC(C)(C)c1ccc(-c2nc(CBr)nn2-c2cccc(O)c2)cc1` gave a remaining binding of 83% (cell-free assay, competition with immobilised ligand; 10 µM).
The remaining binding of `CN(C)c1nccc(-c2cnn3ncccc23)n1` is reported as 85% (binding; 1 µM).
The remaining binding of `O=C(NCCCN1CCOCC1)c1ccc(Nc2nccc(-c3cc4ccccc4s3)n2)cc1` is reported as 77% (binding, competition with immobilised ligand; 1 µM).
`Cc1nc(C2CCN(C(=O)c3ccc(OC(F)(F)F)cc3N)CC2)c2ncc(N3CCN(C)CC3)cc2n1` has a remaining binding of 87% (cell-free assay, competition with immobilised ligand; 1 µM).
With `C[C@@H]1CN(c2ccc3ncc(-c4ccc5[nH]nc(C6CC6)c5c4)n3n2)C[C@H](C)O1` the remaining binding was 89% (binding, competition with immobilised ligand; 0.5 µM).
`O=C(c1ccc(Nc2ncc(Cl)c(-c3cc4ccccc4s3)n2)cc1)N1CCC(N2CCCC2)CC1` gave a remaining binding of 63% (binding, competition with immobilised ligand; 1 µM).
The remaining binding of `O=C(Nc1c[nH]nc1C(=O)NC1CCNCC1)c1cc(F)cc(F)c1` is reported as 100% (binding, competition with immobilised ligand; 1 µM).
